Experimental data taken from ChEMBL document CHEMBL4033676, “Design, synthesis and biological evaluation of 3,4-dihydro-2(1H)-quinoline-O-alkylamine derivatives as new multipotent cholinesterase/monoamine oxidase inhibitors for the treatment of Alzheimer's disease” (Bioorg Med Chem, 2017).
Active and inactive are the calls of the source. The rule behind the calls is not given here.

What was measured:
[1] = target: T1, Amine oxidase [flavin-containing] A (Homo sapiens, UniProt P21397); experiment: Inhibition of recombinant human MAO-A expressed in baculovirus infected BTI insect cells using kynuramine as substrate after 30 mins by fluorescence assay
T1 sequence (P21397 whole entry): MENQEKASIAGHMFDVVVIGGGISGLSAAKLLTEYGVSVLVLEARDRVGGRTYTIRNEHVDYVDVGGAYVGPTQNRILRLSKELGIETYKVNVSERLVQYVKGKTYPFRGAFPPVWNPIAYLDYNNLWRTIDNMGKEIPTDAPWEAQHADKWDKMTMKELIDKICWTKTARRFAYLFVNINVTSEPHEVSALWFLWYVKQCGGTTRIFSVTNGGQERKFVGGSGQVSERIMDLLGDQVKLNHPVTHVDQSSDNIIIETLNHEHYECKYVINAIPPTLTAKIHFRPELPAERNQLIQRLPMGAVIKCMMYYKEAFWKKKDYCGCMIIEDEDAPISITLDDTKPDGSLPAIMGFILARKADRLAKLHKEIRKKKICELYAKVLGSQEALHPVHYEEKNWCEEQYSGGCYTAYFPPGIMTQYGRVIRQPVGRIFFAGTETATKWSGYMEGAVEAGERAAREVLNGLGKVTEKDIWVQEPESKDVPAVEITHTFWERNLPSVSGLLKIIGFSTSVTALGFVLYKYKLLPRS

[2] = Inhibition of rat serum BuChE using butyrylthiocholine chloride as substrate after 15 mins by Ellman's method
Summary of the method: (§1)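 Ellman assay. Equine serum or rat serum BuChE pre-incubated with test compound at various concentrations (DMSO <1%) in 0.1 M phosphate buffer pH 8.0 for 15 min at 37°C. DTNB (0.2%) added, absorbance read at 412 nm. Inhibition % = (1−Ai/Ac)×100. IC50 is the mean of three independent experiments, each run in triplicate.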

[3] = target: Acetylcholinesterase (Electrophorus electricus) (UniProt O42275); experiment: Mixed type inhibition of electric eel AChE using acetylthiocholine iodide as substrate up to 1 uM preincubated for 15 mins followed by substrate addition by Lineweaver-Burk plot analysis
Chain of Acetylcholinesterase (Electrophorus electricus) (O42275 24-633 limits assumed): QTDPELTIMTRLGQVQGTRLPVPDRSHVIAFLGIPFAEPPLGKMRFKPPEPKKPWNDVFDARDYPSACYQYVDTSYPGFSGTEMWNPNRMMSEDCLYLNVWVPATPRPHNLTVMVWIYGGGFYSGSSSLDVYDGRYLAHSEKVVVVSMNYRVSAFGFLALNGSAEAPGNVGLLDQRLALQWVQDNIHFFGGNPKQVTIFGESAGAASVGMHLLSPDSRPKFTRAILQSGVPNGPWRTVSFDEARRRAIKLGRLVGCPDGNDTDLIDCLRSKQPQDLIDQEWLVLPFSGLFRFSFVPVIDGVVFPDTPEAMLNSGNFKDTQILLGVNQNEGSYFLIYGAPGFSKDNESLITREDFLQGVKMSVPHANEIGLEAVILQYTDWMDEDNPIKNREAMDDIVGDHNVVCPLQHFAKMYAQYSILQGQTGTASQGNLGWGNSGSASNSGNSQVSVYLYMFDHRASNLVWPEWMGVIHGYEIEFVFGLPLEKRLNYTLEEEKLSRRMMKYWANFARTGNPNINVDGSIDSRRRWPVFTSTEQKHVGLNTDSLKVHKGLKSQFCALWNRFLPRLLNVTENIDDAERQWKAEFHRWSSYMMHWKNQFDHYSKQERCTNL
Summary of the method: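 Purified Electrophorus electricus AChE (0.5 units/mL) in 0.1 M phosphate buffer pH 8.0 with 0.2% DTNB. Three inhibitor concentrations pre-incubated with enzyme for 15 min at 37°C, then acetylthiocholine iodide added at varying concentrations. Hydrolysis followed at 412 nm; no-inhibitor controls run in parallel. Weighted least-squares double-reciprocal analysis; Ki taken from the x-intercept of a secondary slope replot.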

Homo sapiens = species: Homo sapiens; experiment: Selectivity index, ratio of IC50 for recombinant human MAO-B to IC50 for recombinant human MAO-A
PC-12 [4] = experiment: Cytotoxicity against rat PC12 cells assessed as decrease in cell viability up to 10 uM after 24 hrs by MTT assay; format: cell-based; details: pc-12, 24 h
physchem = details: PAMPA
Acetylcholinesterase [5] = target: Acetylcholinesterase (Electrophorus electricus, UniProt O42275); experiment: Inhibition of electric eel AChE using acetylthiocholine chloride as substrate after 15 mins by Ellman's method
Chain of Acetylcholinesterase (Electrophorus electricus, UniProt O42275) (O42275 whole entry): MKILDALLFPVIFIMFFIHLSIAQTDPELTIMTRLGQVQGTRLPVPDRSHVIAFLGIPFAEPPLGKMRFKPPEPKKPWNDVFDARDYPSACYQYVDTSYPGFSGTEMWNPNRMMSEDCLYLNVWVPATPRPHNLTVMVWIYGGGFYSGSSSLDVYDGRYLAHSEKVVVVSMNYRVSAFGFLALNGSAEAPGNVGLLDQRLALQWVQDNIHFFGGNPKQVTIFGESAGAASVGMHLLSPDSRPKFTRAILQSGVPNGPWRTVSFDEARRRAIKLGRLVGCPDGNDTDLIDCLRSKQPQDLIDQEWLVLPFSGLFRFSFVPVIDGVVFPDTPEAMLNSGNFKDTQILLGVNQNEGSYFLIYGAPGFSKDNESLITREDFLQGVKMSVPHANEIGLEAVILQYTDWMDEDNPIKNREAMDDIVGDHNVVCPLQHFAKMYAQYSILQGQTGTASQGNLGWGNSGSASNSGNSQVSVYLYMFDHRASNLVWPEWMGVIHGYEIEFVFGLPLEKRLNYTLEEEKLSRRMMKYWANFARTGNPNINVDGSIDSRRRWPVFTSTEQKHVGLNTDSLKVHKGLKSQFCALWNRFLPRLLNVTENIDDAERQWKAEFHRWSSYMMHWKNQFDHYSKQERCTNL

[6] = target: T2, Amine oxidase [flavin-containing] B (Homo sapiens, UniProt P27338); experiment: biochemical; format: cell-based
T2 sequence (P27338 whole entry): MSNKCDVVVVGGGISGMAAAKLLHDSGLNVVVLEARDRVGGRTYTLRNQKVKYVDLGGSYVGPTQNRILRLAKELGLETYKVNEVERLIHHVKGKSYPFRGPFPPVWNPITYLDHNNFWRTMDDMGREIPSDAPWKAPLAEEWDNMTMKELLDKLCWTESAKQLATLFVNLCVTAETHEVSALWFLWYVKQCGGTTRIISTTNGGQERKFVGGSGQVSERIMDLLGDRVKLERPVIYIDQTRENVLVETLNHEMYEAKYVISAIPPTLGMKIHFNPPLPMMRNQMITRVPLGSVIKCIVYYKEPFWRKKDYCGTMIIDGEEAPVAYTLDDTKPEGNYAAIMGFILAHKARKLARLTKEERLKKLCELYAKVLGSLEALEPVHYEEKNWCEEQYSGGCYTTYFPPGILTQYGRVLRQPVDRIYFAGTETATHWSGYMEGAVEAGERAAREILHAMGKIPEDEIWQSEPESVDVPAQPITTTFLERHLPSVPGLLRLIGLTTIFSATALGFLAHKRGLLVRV

Acetylcholinesterase [7] = target: T3, Acetylcholinesterase (Rattus norvegicus, UniProt P37136)
T3 sequence (P37136 whole entry): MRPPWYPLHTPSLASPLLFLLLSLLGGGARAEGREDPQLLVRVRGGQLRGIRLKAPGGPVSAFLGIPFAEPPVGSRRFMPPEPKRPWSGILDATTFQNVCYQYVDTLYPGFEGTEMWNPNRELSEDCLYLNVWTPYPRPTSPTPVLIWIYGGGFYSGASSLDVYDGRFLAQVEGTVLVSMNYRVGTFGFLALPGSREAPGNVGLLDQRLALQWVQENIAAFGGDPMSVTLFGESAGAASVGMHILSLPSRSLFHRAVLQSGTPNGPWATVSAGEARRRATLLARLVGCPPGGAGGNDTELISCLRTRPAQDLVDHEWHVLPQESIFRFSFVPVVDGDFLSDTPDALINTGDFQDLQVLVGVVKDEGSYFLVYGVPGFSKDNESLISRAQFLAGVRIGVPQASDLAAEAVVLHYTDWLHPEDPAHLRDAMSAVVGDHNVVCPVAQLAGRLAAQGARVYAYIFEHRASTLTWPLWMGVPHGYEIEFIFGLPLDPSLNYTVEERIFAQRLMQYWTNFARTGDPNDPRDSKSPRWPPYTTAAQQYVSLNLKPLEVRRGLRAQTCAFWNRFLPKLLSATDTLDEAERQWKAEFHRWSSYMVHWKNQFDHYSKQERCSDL

[8] = Selectivity index, ratio of IC50 for equine serum BuChE to IC50 for electric eel AChE
Rattus norvegicus = species: Rattus norvegicus; experiment: Selectivity index, ratio of IC50 for rat serum BuChE to IC50 for 5% rat cortex homogenate AChE
PC-12 [9] = experiment: Cytotoxicity against rat PC12 cells assessed as decrease in cell viability at 100 uM after 24 hrs by MTT assay; format: cell-based; details: pc-12, 24 h
Cholinesterase = Cholinesterase (Equus caballus, UniProt P81908); experiment: Inhibition of equine serum BuChE using butyrylthiocholine chloride as substrate after 15 mins by Ellman's method; summary of the method: as §1
Chain of Cholinesterase (P81908 whole entry): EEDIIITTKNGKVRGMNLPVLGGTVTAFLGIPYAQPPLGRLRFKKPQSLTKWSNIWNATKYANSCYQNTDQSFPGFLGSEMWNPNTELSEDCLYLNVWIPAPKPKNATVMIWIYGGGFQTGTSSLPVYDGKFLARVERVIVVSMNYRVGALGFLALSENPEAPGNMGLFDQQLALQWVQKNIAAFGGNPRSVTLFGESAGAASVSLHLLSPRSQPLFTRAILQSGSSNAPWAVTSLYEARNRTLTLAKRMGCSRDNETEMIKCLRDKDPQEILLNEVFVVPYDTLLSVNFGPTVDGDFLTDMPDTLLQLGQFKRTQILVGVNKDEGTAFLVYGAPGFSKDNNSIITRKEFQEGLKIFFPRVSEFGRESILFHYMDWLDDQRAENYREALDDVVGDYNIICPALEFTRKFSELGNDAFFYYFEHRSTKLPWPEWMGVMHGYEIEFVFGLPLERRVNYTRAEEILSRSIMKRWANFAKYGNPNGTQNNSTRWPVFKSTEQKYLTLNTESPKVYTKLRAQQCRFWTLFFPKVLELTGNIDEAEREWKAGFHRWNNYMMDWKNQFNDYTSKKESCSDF

## O=C1CCc2ccc(OCCCCCCN3CCC(Cc4ccccc4)CC3)cc2N1
[1]
  IC50: 0.3 µM
[2]
  IC50: 3.6 µM
[3]
  inhibition: Active
Homo sapiens
  Ratio IC50: 4.7
PC-12 [4]
  Activity: Non-Toxic
physchem
  Papp at 18 h, 100 ug/ml: 25.6 ×10⁻⁶ cm/s
Acetylcholinesterase [5]
  IC50: 0.56 µM
[6]
  IC50: 1.4 µM
Acetylcholinesterase [7]
  IC50: 1.9 µM
[8]
  Ratio IC50: 4.1
Rattus norvegicus
  Ratio IC50: 1.9
PC-12 [9]
  Activity: 87.3%
Cholinesterase
  IC50: 2.3 µM
